CHRM4 antagonist = human M4 muscarinic receptor antagonists, primary screen, CHO cells, Fluo-8 calcium fluorescence; Muscarinic acetylcholine receptor M4 (Homo sapiens), P08173; CHO-hM4 cells, ACh EC80; inhibition, % at 3 µM; 0.73% of 360,000 active;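 active = inhibition above its plate's cutoff, the mean inhibition of sample wells plus 3 SD, cut at about 27% in these data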
Target sequence (P08173 whole entry, looked up): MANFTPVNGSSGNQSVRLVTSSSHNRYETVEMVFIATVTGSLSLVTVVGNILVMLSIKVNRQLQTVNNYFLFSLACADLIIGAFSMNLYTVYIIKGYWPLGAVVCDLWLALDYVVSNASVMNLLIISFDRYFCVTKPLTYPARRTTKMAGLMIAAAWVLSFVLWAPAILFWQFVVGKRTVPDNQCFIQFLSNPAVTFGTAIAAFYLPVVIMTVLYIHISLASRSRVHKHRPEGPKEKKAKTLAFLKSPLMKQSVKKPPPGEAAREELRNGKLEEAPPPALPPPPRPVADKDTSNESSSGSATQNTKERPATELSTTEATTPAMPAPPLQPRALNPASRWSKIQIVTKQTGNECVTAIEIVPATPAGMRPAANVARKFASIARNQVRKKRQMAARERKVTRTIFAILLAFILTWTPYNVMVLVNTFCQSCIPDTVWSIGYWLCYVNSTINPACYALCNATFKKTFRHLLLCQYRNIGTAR
CHRM4 PAM = human M4 muscarinic receptor positive allosteric modulators, primary screen, CHO-K1 cells, Fluo-8 calcium fluorescence | Muscarinic acetylcholine receptor M4 (Homo sapiens), P08173 | CHO-K1 hM4/Gqi5, ACh EC20; 0% = ACh EC20, 100% = maximal ACh | activation, % at 3 µM | 0.4% of 360,000 active | AID 624126, 2012;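 active = activation above its plate's cutoff, the mean activation of sample wells plus 3 SD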
TAAR1 ag = human TAAR1 agonists, primary screen, Fluo-8 calcium fluorescence, CHO RD-HGA16 cells; Trace amine-associated receptor 1 (Homo sapiens), Q96RJ0; vehicle wells 0%, saturating PEA agonist 100%; activation, % at 3 µM; 0.99% of 360,000 active;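 active = activation above the mean activation of all test compounds in the run plus 3 SD, cut at about 38% in these data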
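System: CHO-derived RD-HGA16 cells with stable Gα16 and human TAAR1. Times: 17-24 h plating, Fluo-8 75 min 37 °C, 30 min RT. Measured by: calcium-sensitive Fluo-8 signal, excitation 470-495, emission 515-575 nm. Read-out basis: % activation relative to PEA EC100 response. Control set: DMSO and PEA EC100. Repeats: no replicates (n 1).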
TAAR1 antag = human TAAR1 antagonists, primary screen, Fluo-8 calcium fluorescence, CHO RD-HGA16 cells | 1.5% of 360,000 active | antagonist | Trace amine-associated receptor 1 (Homo sapiens), Q96RJ0 | inhibition, % at 3 µM;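 active = inhibition above a per-plate cutoff, the mean inhibition of test compounds on that plate plus 3 SD, cut at about 49% in these data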
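Assay system: RD-HGA16 CHO cells with stable hTAAR1 and Gα16 / Reagent: EC80 β-phenethylamine stimulus / Doses: 3 µM, single point / Timing: dye loading 75 min at 37 °C, then 30 min room temperature / Measured by: Fluo-8 intracellular calcium dye fluorescence, real-time kinetic reads / Controls: vehicle wells and EC80 agonist wells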
CHRM4 agonist = human M4 muscarinic receptor agonists, primary screen, CHO-K1 cells, Fluo-8 calcium fluorescence. Muscarinic acetylcholine receptor M4 (Homo sapiens), P08173. CHO-K1 hM4/Gqi5; vehicle 0%, full acetylcholine response 100%. activation, % at 3 µM. 0.14% of 360,000 active. AID 624127, 2012;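 active = activation above the run mean over all test wells plus 3 SD, cut at about 32% in these data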;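 also: peak over basal fluorescence ratio per well then scaled between controls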
TAAR1 nonsel count = nonselective antagonists in TAAR1 counter-screen cells, counter-screen for hTAAR1 antagonist project, cell-based, fluorescence, calcium; shares compounds with TAAR1 antag; inhibition, % at 3 µM; counterscreen cell line, antagonist mode; 77% of 2,400 active; in the data active = inhibition above about 22%;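 also: CHO-Ga16 host cells stimulated with ATP at an EC80 level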
TAAR1 antag conf = human TAAR1 antagonists, retest of hits, confirmation, cell-based, fluorescence | shares compounds with TAAR1 antag | TAAR1-expressing cells, fluorescence antagonist read-out | inhibition, % at 3 µM | 40% of 2,400 active; in the data active = inhibition above about 49%;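 also: CHO-Ga16 host cells challenged with agonist PEA near its EC80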
Ga16 nonsel ag = calcium activation in Ga16-expressing cells, counter-screen for TAAR1 antagonist project, cell-based, fluorescence; shares compounds with TAAR1 antag; agonist counterscreen; activation, % at 3 µM; 18% of 2,400 active; in the data active = activation above about 12%
TAAR1 ag counter = TAAR1 activation by candidate antagonists – cell-based, fluorescence, counter-screen for TAAR1 antagonist project | shares compounds with TAAR1 antag | hTAAR1 cell line, agonist mode | activation, % at 3 µM | 2% of 2,400 active | AID 651955, 2012; in the data active = activation above about 37%;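 also: CHO cells stably expressing TAAR1 with calcium dye readout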
Of the large screens only hits and unclear results are named; the others gave an inactive call (follow-up assays come after a bar, where shown). Shown are actives, neighbours in structure and some others; about 3% of the full set was active somewhere.

CC(C)N1CC=C(c2c[nH]c3ccccc23)CC1	TAAR1 ag 38
Cc1cc(N2CCNC[C@H]2C)ccc1N1CCN[C@@H](C)C1	none (no result: CHRM4 antagonist, CHRM4 PAM, CHRM4 agonist)
CC1(C)CN=C(Nc2ccc(F)c(Cl)c2)S1	CHRM4 agonist 35
C[N+](C)(C)CC#CCN1CCCC1=O	CHRM4 antagonist 95, CHRM4 agonist 107
COC(=O)C1=C(c2ccccc2)C[C@@H]2CC[C@H]1N2C(=O)NCc1ccc(F)cc1	CHRM4 antagonist 47
Cc1cccc(NP(=O)(Oc2ccccc2F)Oc2ccccc2F)c1C	TAAR1 antag 54
C[C@@H]1CNCCN1c1ccc(N2CC[C@H](O)C2)c(C#N)c1	none (no result: CHRM4 antagonist, CHRM4 PAM, CHRM4 agonist)
COC(=O)C1C(c2ccc(I)cc2)CC2CCC1N2C (stereo not given)	none (no result: CHRM4 antagonist, CHRM4 PAM, CHRM4 agonist)
C1=C(c2c[nH]c3ccccc23)CCNC1	none (no result: CHRM4 antagonist, CHRM4 PAM, CHRM4 agonist)
CCC(c1nnnn1-c1ccc2c(c1)OCCO2)N1CCC(n2c(=O)[nH]c3ccccc32)CC1 (stereo not given)	TAAR1 antag 66
CC12C=CC(=O)CC1CCC1C2CCC2(C)C(O)C(O)CC12 (stereo not given)	TAAR1 antag 58
CCCCCC[N+](=O)[O-]	none
CCCCCCCCCCCCCCCC[N+](C)(C)C	CHRM4 antagonist 30
CCN(CC)CCCOC(=O)C(OC(C)C)(c1ccccc1)c1ccccc1	CHRM4 antagonist 83
O=C(c1ccc(Cl)cc1)C1CCCN(Cc2cccc3cnccc23)C1 (stereo not given)	CHRM4 antagonist 48
C[C@]12CCC3C(CC[C@H]4C[C@H](O)CC[C@]34C)C1C[C@@H](O)[C@@H]2O (stereo not given in full)	none
CC[C@@H]1C[C@H]2CC[C@H](O2)[C@H](C)C(=O)O[C@@H](C)C[C@@H]2CC[C@@H](O2)[C@@H](C)C(=O)O[C@H](C)C[C@H]2CC[C@H](O2)[C@H](C)C(=O)O[C@@H](C)C[C@@H]2CC[C@@H](O2)[C@@H](C)C(=O)O1	none (no result: CHRM4 antagonist, CHRM4 PAM, CHRM4 agonist)
Cc1cccc(C)c1-n1nnnc1C(c1ccccc1)N1CCC2(CC1)C(=O)NCN2c1ccccc1 (stereo not given)	none
C=CC1C[N+]2(C)CCC1CC2C(O)c1ccnc2ccccc12 (stereo not given)	none (no result: CHRM4 antagonist, CHRM4 PAM, CHRM4 agonist)
O=C1C2CCN(CC2)[C@@H]1Cc1ccc2ccccc2c1O	CHRM4 antagonist 47
Cc1cc(N(CCCl)CCCl)ccc1/C=N/N=C(\N)c1cnccn1	none
Cc1cc(N(CCCl)CCCl)ccc1C=Cc1ccncn1	CHRM4 agonist 36
O=C1NC(=O)C(CCc2ccncc2)(Cc2ccc3c(c2)OCO3)C(=O)N1CCc1ccccc1 (stereo not given)	TAAR1 antag 49
COc1ccccc1N	none (no result: CHRM4 antagonist, CHRM4 PAM, CHRM4 agonist)
O=C1CN=C(c2cc([N+](=O)[O-])ccc2Cl)c2cc([N+](=O)[O-])ccc2N1	CHRM4 PAM 14
CC1CCC(NCCc2ccc3c(c2)OCO3)CC1 (stereo not given)	CHRM4 antagonist 32
O=c1[nH]c2ccccc2n1C1CCN(C(c2cccs2)c2nnnn2-c2ccc3c(c2)OCCO3)CC1 (stereo not given)	TAAR1 antag 59 | TAAR1 nonsel count inactive | TAAR1 antag conf inactive | Ga16 nonsel ag inactive | TAAR1 ag counter inactive
Cc1cccc(C)c1-n1nnnc1C(C1CC1)N1CCC2(CC1)C(=O)NCN2c1ccccc1 (stereo not given)	TAAR1 antag 50
O=C1CN=C(c2ccccc2)c2cc([N+](=O)[O-])ccc2N1	none
C[C@@H]1CNCCN1c1ccc(N2CC[C@@H](O)C2)c(C#N)c1	none (no result: CHRM4 antagonist, CHRM4 PAM, CHRM4 agonist)
COC(=O)C1=C(c2ccc(F)cc2OCc2ccccc2)C[C@@H]2CC[C@H]1N2C(=O)NCc1ccccc1OC	CHRM4 antagonist 33
N#Cc1ccc(NC(=S)N2Cc3cc(Br)ccc3-n3nncc3C2)cc1	none (no result: CHRM4 antagonist, CHRM4 PAM, CHRM4 agonist)
CN1CCN(CCC(C#N)(c2ccccc2)c2ccccc2)CC1	CHRM4 antagonist 40
C/C(Cl)=C/CC1(CN2CCCC2=O)C(=O)NC(=O)NC1=O	none
COP(=O)(OC)C1(O)C(=O)Nc2ccc(Br)cc21 (stereo not given)	CHRM4 PAM 23
C[C@]12CCC3C(CC[C@H]4C[C@H](O)CC[C@]34C)C1C[C@H](O)[C@@H]2O (stereo not given in full)	TAAR1 antag 60
CC1(C)CN=C(Nc2ccc(F)c(F)c2)S1	none
CSCCC(c1nnnn1-c1ccc2c(c1)OCCO2)N1CCC(n2c(=O)[nH]c3ccccc32)CC1 (stereo not given)	TAAR1 antag 62
CCOC(=O)[C@]12Cc3cc(OC)ccc3[C@H]1N(C(C)C)C(=O)c1cc(OC)ccc12	none
CC(C)C[C@@H]1COc2cccc(N3CCN(C)CC3)c2S(=O)(=O)N1	CHRM4 antagonist 71
COC(=O)C1=C(c2ccc(F)cc2OCc2ccccc2)C[C@@H]2CC[C@H]1N2C(=O)NCc1ccccc1	none
CN1C(=O)C(Cc2cccc3ccccc23)C(=O)N(C)C1=O	none (no result: TAAR1 ag, TAAR1 antag)
CC1=C(O)C(=O)C=C2C1=CC=C1C2(C)CCC2(C)C3CC(C)(C(=O)O)CCC3(C)CCC12C (stereo not given)	CHRM4 antagonist 91, TAAR1 ag 41, TAAR1 antag 74
COC(=O)C1=C(c2ccc(F)cc2OCc2ccccc2)C[C@@H]2CC[C@H]1N2C(=O)NCc1ccc(C(F)(F)F)cc1	TAAR1 antag 53
Cc1nc(SCc2c(Cl)cccc2Cl)nc(OC(=O)N(C)C)c1C	CHRM4 PAM 34
CN1CCc2cccc(Cl)c2CC1	TAAR1 ag 102, TAAR1 antag 86
Nc1ccc2ccc3cccc[n+]3c2c1	TAAR1 ag 40

Source: PubChem BioAssay (The Scripps Research Institute Molecular Screening Center)
